Legend:
[1] = system: Jurkat; assay: The compound was tested in vitro for inhibition of IL-2 release stimulated with PMA/ionomycin by Jurkat cells.; format: functional, cell-based; settings: Homo sapiens
Outline: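 Jurkat cells at 2 × 10⁵/mL in RPMI-10 (10% heat-inactivated calf serum) with serial compound dilutions, stimulated with PMA 1000 ng/mL plus ionomycin 125 ng/mL, incubated overnight. IL-2 in supernatants quantified by ELISA.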

[2] = species on record: Mus musculus; assay: The compound was tested in vitro for inhibition of proliferation in BDF1 mouse spleen cells stimulated with concanavalin A (ConA).; format: functional
Outline: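 BDF1 mouse spleen cells, 5 × 10⁶/mL in RPMI-10, given compound dilutions and Con A 5 μg/mL. Cultured 72 h at 37 °C, 5% CO₂, with [³H]thymidine 0.5 μCi over the last 16 h. Incorporated radioactivity counted by scintillation. Quadruplicate means used; viability checked by trypan blue. IC50 derived.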

IC50 [1]	SMILES	IC50 [2]
62 nM	C/C=C/CC(C)C(O)[C@H]1C(=O)N[C@@H](CC)C(=O)N(C)[C@H](C)C(=O)N(C)[C@@H](CC(C)C)C(=O)N[C@@H](C(C)C)C(=O)N(C)[C@@H](CC(C)C)C(=O)N[C@@H](Cc2ccccc2)C(=O)N[C@H](C)C(=O)N(C)[C@@H](CC(C)C)C(=O)N(C)[C@@H](CC(C)C)C(=O)N(C)[C@@H](C(C)C)C(=O)N1C (some centres not stated)	142 nM
21 nM	C/C=C/CC(C)[C@@H](O)[C@H]1C(=O)N[C@@H](CC)C(=O)N(C)CC(=O)N(C)[C@@H](CC(C)C)C(=O)N[C@@H](C(C)C)C(=O)N(C)[C@@H](CC(C)C)C(=O)N[C@@H](Cc2ccccc2)C(=O)N[C@H](CO)C(=O)N(C)[C@@H](CC(C)C)C(=O)N(C)[C@@H](CC(C)C)C(=O)N(C)[C@@H](C(C)C)C(=O)N1C (some centres not stated)	105 nM
107 nM	C/C=C/CC(C)[C@@H](O)[C@H]1C(=O)N[C@@H](CC)C(=O)N(C)CC(=O)N(C)[C@@H](CC(C)C)C(=O)N[C@@H](C(C)C)C(=O)N(C)[C@@H](CC(C)C)C(=O)N[C@@H](Cc2ccccc2)C(=O)N[C@H](C)C(=O)N(C)[C@@H](CC(C)C)C(=O)N(C)[C@@H](CC(C)C)C(=O)N(C)[C@@H](C(C)C)C(=O)N1C (some centres not stated)	248 nM
12 nM	C/C=C/C[C@@H](C)[C@@H](O)[C@H]1C(=O)N[C@@H](CC)C(=O)N(C)CC(=O)N(C)[C@@H](CC(C)C)C(=O)N[C@@H](C(C)C)C(=O)N(C)C(CC(C)C)C(=O)N[C@@H](C)C(=O)N[C@H](C)C(=O)N(C)C(CC(C)C)C(=O)N(C)[C@@H](CC(C)C)C(=O)N(C)C(C(C)C)C(=O)N1C (single isomer, unassigned) [CYCLOSPORINE]	–

From ChEMBL document CHEMBL1128319, “Cyclosporin analogs modified in the 3,7,8-positions: substituent effects on peptidylprolyl isomerase inhibition and immunosuppressive activity are nonadditive” (J Med Chem, 1995)
